Bioassay records from PubChem.
Rows were chosen to be rich in hits. Some 1.8% of all compounds tested hit in one or more screens of this group.
NPY-Y1 PAM-ag – NPY-Y1 receptor potentiators or agonists, primary screen, cell-based; 220,000 tested, 0.37% active; activation, % at 3.6 µM; Neuropeptide Y receptor type 1 (Homo sapiens), P25929; NPY-Y1 expressing cells, potentiator/agonist activation; in the data active = activation above about 33%, passing the limit was not always enough;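 also: cells stimulated with NPY at EC10 then isoproterenol at EC100; 0% = low agonist plus stimulus and 100% = saturating agonist plus stimulus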
Target sequence (P25929 whole entry, looked up): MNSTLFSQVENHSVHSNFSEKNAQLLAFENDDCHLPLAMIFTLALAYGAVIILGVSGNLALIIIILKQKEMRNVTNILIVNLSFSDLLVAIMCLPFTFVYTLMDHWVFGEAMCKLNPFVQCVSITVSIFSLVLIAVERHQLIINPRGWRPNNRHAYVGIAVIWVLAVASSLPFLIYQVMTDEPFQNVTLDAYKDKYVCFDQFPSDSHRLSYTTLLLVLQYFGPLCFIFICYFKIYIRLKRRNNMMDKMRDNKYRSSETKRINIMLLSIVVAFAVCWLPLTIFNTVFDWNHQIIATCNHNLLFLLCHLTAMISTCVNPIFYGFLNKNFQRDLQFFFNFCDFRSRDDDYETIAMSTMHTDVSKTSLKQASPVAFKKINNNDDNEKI
NPY-Y2 PAM-ag – NPY-Y2 potentiators or agonists, primary screen, cell-based; cells expressing NPY-Y2, potentiator/agonist read-out; 220,000 tested, 0.45% active; Neuropeptide Y receptor type 2 (Homo sapiens), P49146; AID 1359, 2008; activation, % at 3.6 µM; in the data active = activation above about 27%;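 also: cells stimulated with NPY near EC25 plus isoproterenol at EC100; 0% = vehicle plus submaximal agonist and 100% = vehicle plus saturating agonist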
NPY Y2 blocker – NPY-Y2 receptor antagonists, primary screen, cell-based | NPY-Y2 expressing cells, antagonist mode | inhibition, % at 2.7 µM | 140,000 tested, 0.99% active; in the data active = inhibition above about 17%;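 also: 0% = vehicle with agonist challenge and 100% = reference antagonist with challenge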
NPY-Y1 antag – NPY-Y1 receptor antagonists, primary screen, cell-based | HEK293-CNG Y1 cells, membrane potential fluorescence; NPY at EC95, then isoproterenol | AID 1040, 2008 | inhibition, % at 3.6 µM | 200,000 tested, 1% active | Neuropeptide Y receptor type 1 (Homo sapiens), P25929;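 active = inhibition above the campaign mean inhibition of all tested compounds plus 3 SD, cut at about 20% in these data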;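 also: 0% = DMSO wells given NPY plus isoproterenol and 100% = isoproterenol alone without NPY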
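Material: HEK293 cells co-expressing NPY Y1 receptor and cyclic-nucleotide gated channel. Timing: compound incubation 1 h at room temperature, readout 45 min post-stimulation. Signal: fluorescence, membrane potential probe.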
Starred values were filed as active, the others as inactive; . = not tested or not shown; ! = not confirmed by another sample.

SMILES | NPY-Y1 PAM-ag | NPY-Y2 PAM-ag | NPY Y2 blocker | NPY-Y1 antag
COc1ccc(N2CCN(c3oc(COc4ccc(Cl)cc4)nc3C#N)CC2)cc1 | -40 | -8 | 24* | 49*
CC(C)(C)c1ccc(CN2C3=NCCCN3c3ccccc32)cc1 | -63 | -35 | 20* | 25*
Cc1snc(S(=O)(=O)Cc2ccccc2Cl)c1C#N | 28 | 22 | 2 | -9
CN(C)CCOC(c1ccccc1)c1ccccc1 | 107*! | 101*! | 3 | 1
C/C(=N\Nc1ccc(Cl)cc1)c1c(O)cc(C)oc1=O | -3 | -1 | . | -1
CCCCCC(=O)Nc1cc(N(C)C)nc2ccccc12 | -10 | -12 | 6 | 16
COc1ccc(S(=O)(=O)N2CCC(n3cnc4cc(C(F)(F)F)ccc43)CC2)cc1 | 18 | 3 | 0 | -5
CC(COC(=O)c1ccccc1)(COC(=O)c1ccccc1)/[N+]([O-])=C/c1ccccc1 | -14 | -10 | 18* | 21*
COCc1[nH]nc2c1C(c1cccc(OC)c1)C(C#N)=C(N)O2 (stereo not given) | -21 | -9 | 4 | 6
CN(C)CCOC(c1ccccc1)c1ccccc1 (tested in a mixture with another compound) | 10 | -8 | 3 | 2
Cc1cccc(-n2c(SCC(N)=O)nc3c(c2=O)C2(CCCC2)Cc2ccccc2-3)c1 | 48* | 39* | -7 | -8
CC1CCN(CCOCCOc2ccc(Br)cc2Cl)CC1 | -11 | 6 | 7 | 3
COc1ccc(NC(=O)c2cc(S(=O)(=O)N3CCCC3)oc2C)cc1 | 10 | 8 | . | .
Cc1cc(C)c(C)c(S(=O)(=O)NC(C)C(=O)O)c1C (stereo not given) | 7 | 14 | . | .
O=C(CCNC(=O)c1ccccc1)OCC(=O)c1ccccc1 | -8 | 2 | . | -2
O=C(CN1C(=O)C2CC=CCC2C1=O)N1CCN(c2ccc([N+](=O)[O-])cc2)CC1 (stereo not given) | -18 | 1 | . | .
Cc1sc(-c2ccccn2)nc1OC(=O)c1ccc(Cl)c(Cl)c1 | -2 | 3 | 5 | 5
COC(=O)CSc1nc(-c2ccccc2)nc2ccc(F)cc12 | -16 | 2 | -1 | 4
COc1ccc(Nc2nc(N3CCCC3)nc3ccccc23)c(OC)c1 | -49 | -24 | 21* | 27*
COc1cccc(C2=NOC(C(=O)NCc3ccco3)C2)c1 (stereo not given) | -13 | -10 | 3 | 11
CCOc1ccc(N2C(=O)C(=O)/C(=C(/O)c3ccccc3)C2c2ccccc2[N+](=O)[O-])cc1 (stereo not given) | 11 | 12 | . | .
CC(=O)Nc1c(N)c2ccccc2oc1=O | -3 | -1 | . | 11
CCOc1ccccc1CN(CCc1ccc2c(c1)OCO2)Cc1ccccn1 | -24 | -8 | 15 | 30*
Cc1ccccc1OCC(O)CN(Cc1ccccc1O)C1CCCCC1 (stereo not given) | 19 | 13 | . | 20*
O=C(Cc1cccs1)N(Cc1ccco1)C1(C(=O)NC2CCCCC2)CCCCC1 | 9 | -11 | 30* | 50*
SMILES | NPY-Y1 PAM-ag | NPY-Y2 PAM-ag | NPY Y2 blocker | NPY-Y1 antag
O=C(O)COc1ccccc1/C=N/NC(=O)c1cc2ccccc2cc1O | 28 | 4 | . | .
Cc1cc(C)n2nc(CC(=O)NCc3ccccc3Cl)nc2n1 | 7 | 3 | 2 | 4
CC(=O)NCCn1c(SCc2ccccc2F)nc2ccccc2c1=O | 77* | 102* | 2 | -6
Clc1cccc(-c2nnc(SC/C=C/c3ccccc3)n2Cc2ccco2)c1 | -20 | -7 | 37* | 26*
CCCCCn1c2c(c(=N)c3ccccc31)CCC2 | -46 | 4 | . | .
Cc1ccc(C(C(=O)NC2CCCCC2)N(Cc2ccco2)C(=O)C2COc3ccccc3O2)o1 (stereo not given) | 5 | 4 | 20* | 28*
CC(=O)c1cnn(-c2ccccc2)c1C | 6 | 3 | . | 0
COc1cccc(OC)c1OCCCOc1ccc(C)cc1Br | -28 | -4 | 14 | 1
Cc1ccc(/C=C/C(=O)NCCCc2ccccc2)cc1 | -51 | -34 | 34* | 37*
Cc1ccc(N(CC(=O)N/N=C/c2cccc(Br)c2)S(C)(=O)=O)cc1 | 23 | 18 | 3 | -1
CCCCCCCCCn1c2c(c(=N)c3c1CCC3)CCC2 | -132 | -36 | 37* | 90*
